# Source: PubChem BioAssay
# Calls of active or inactive are those of the source.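 The calls were made as follows: active = potentiation averaged over duplicate wells exceeding buffer-only control mean by more than 3 SD; inactive = the rest.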
# Target: Potassium voltage-gated channel subfamily KQT member 1 (Homo sapiens) (UniProt P51787)
# Experiment: KCNQ1 potassium channel potentiators, confirmation, FluxOR thallium flux, CHO cells, duplicates (AID 493007);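 as to outcome: cells depolarized by a potassium plus thallium sulfate stimulus after compound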;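 as to potentiation: 0% = buffer-only wells and 100% = R-L3 activator control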
# Settings: KCNQ1 cell line, FluxOR thallium flux fluorescence, at 10 µM; active compounds read high, % of reference activator effect, buffer zero
# Method in brief: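 Assay system: CHO cells carrying KCNQ1 | Controls: Buffer and R-L3 controls | Schedule: FluxOR dye loading 90 min, compound exposure 20 min, room temperature | Read-out: Baseline-normalized fluorescence change, percent of buffer-to-R-L3 range | Replicates: Each compound tested in duplicate | Technique: Kinetic thallium influx fluorescence with FluxOR dye, 10 s baseline, 110 s post-stimulus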
# Chain of Potassium voltage-gated channel subfamily KQT member 1 (Homo sapiens) (P51787 whole entry, looked up): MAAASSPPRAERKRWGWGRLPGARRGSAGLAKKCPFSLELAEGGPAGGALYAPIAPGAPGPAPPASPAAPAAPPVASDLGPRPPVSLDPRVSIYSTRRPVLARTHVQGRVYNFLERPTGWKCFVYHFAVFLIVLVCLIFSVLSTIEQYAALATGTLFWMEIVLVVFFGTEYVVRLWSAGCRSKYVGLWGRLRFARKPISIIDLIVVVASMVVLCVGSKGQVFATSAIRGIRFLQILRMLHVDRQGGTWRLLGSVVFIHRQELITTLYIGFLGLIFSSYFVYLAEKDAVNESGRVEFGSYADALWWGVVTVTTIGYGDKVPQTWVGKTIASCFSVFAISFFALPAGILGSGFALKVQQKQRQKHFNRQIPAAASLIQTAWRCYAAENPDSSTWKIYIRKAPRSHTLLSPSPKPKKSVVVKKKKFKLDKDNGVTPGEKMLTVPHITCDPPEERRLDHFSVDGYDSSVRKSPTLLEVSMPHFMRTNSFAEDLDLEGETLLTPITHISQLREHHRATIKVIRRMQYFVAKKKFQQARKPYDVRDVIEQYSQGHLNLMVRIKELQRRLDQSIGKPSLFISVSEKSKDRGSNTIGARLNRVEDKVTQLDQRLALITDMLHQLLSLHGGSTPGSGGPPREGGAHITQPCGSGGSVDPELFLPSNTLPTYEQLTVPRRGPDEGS
Compound,outcome,potentiation
CN1C=CC=C/C1=C1\SC(=S)N(Cc2ccccc2)C1=O,inactive,–
CCOc1ccc(NC(=O)CN(C)C(=O)C2CCN(c3ncnc4sc(C)c(C)c34)CC2)cc1OCC,inactive,–
CC1=NN(C(=O)c2csc(C)c2C)C(O)(C(F)(F)F)C1 (stereo not given),inactive,–
COc1ccc(C(=O)O/N=C(\N)Cc2ccc(Cl)cc2Cl)cc1OC,inactive,–
O=C(NCC1CCCO1)c1ccccc1OCc1ccc(F)cc1 (stereo not given),inactive,–
Cc1ccc(S(=O)(=O)N(C)c2nc3ccccc3[nH]c2=S)cc1,–,42.5% (active)
CC1=CC(=O)C=C(C)C1=NOS(=O)(=O)c1ccccc1,inactive,–
CCOc1ccccc1NC(=O)C(=O)CC(=O)c1cccc(OC)c1,–,87% (active)
O=C(CN(Cc1ccccc1Cl)C(=O)c1csnn1)NC1CCCC1,inactive,–
Oc1c(N=NC(=S)Nc2ccccc2F)c2ccccc2n1Cc1ccccc1,–,49% (active)
Fc1ccc(NC(=S)N/N=C/c2ccc(F)c(F)c2)c(F)c1,inactive,–
CCC1(c2ccc(Cl)cc2)NC(=S)N(c2ccc(C)c(C)c2)N1 (stereo not given),–,188% (active)
O=C(Nc1nnc(-c2ccco2)o1)c1cccc(Cl)c1,inactive,–
O=C(NC(=S)Nc1ccccc1F)c1ccc(Br)o1,–,55.5% (active)
COc1cccc(OCC(=O)NNC(=O)C(=O)Nc2ccc(OC)cc2OC)c1,–,55.5% (active)
COCCCn1c(=S)[nH]c2c(sc3ccccc32)c1=O,–,69.5% (active)
CN(C)c1ccc(C(=O)Nc2nnc(C3=COCCO3)o2)cc1,inactive,–
CCSc1nnc(NC(=O)[C@H](C)NC(=O)c2ccccc2Cl)s1,inactive,–
O=C(N/N=C/c1cccnc1)c1ccco1,inactive,–
O=C(c1ccccc1)N1CCC(CC2CC(c3ccc(Cl)cc3)=NO2)(C(=O)NCC2CCCCC2)CC1 (stereo not given),inactive,–

Compound,outcome,potentiation
O=c1c2ccccc2[nH]c(=S)n1CCC1=CCCCC1,–,46% (active)
Cc1ccc(-c2nc(N)s[n+]2-c2ccccc2)cc1,–,157% (active)
CCn1c(O)c(N=NC2=NC(=O)CS2)c2ccccc21,inactive,–
Cc1ccccc1-n1c(C)cc(/C=N/NC(=O)c2ccncc2)c1C,–,25% (active)
COc1cc(CNCCN2CCOCC2)ccc1OCc1ccc(Cl)cc1Cl,inactive,–
CN(C(=S)NC(=O)c1ccccc1)C1CCCCC1,–,29% (active)
CCc1ccc2[nH]c(O)c(N=Nc3nc(-c4ccccc4)cs3)c2c1,–,178% (active)
O=C(NC(=S)N1CCN(C/C=C/c2ccccc2)CC1)c1c(F)cccc1F,–,28.5% (active)
O=C(COC(=O)C12CC3CC(CC(C3)C1)C2)NCCCc1ccccc1,inactive,–
Cc1ccc(SCC2(O)CCN(S(=O)(=O)c3ccc(Cl)cc3)CC2)cc1,inactive,–
O=C(NC(=S)N1CCCc2ccccc21)c1ccc([N+](=O)[O-])cc1,–,82% (active)
Cc1ccc(-c2nc3ccccc3o2)cc1NC(=S)NC(=O)c1cc2ccccc2o1,–,21.5% (active)
O=C(CSc1nnc(SCc2cccc3ccccc23)s1)c1ccc2c(c1)OCO2,inactive,–
COCCn1c(=S)[nH]c2sc3c(c2c1=O)CCCC3,–,106% (active)
O=C(CC1C(=O)NCCN1Cc1cccc(F)c1)NCCCN1CCCC1=O (stereo not given),inactive,–
O=C(NC(=S)Nc1cccc(Cl)c1N1CCCCC1)c1ccco1,–,148% (active)
CCCc1cc(=O)n2[nH]cc(-c3ccc(Cl)cc3)c2n1,–,36% (active)
Oc1oc(-c2cccc3ccccc23)nc1/C=N/c1nccs1,–,48.5% (active)
O=c1c2ccccc2nc(-c2cccc(Cl)c2)n1O,–,100% (active)
CCCCN1CNC(=S)N(c2ccccc2OCC)C1,inactive,–
